Experimental data taken from ChEMBL document CHEMBL4043182, “On the synthesis of quinone-based BODIPY hybrids: New insights on antitumor activity and mechanism of action in cancer cells” (Bioorg Med Chem Lett, 2017).
Active and inactive are the calls of the source. No cut-off for these calls is given here.

Experiments:
PC-3 [1] = test: Geno-toxicity in human PC3 cells assessed as induction of DNA damage at 2.5 to 10 uM after 24 hrs in absence of NAC by alkaline comet assay; format: functional, cell-based
Summary of the method: (§1)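 Alkaline comet assay after 24 h at 2.5, 5 and 10 µM, with or without 24 h pretreatment with 5 mM NAC. Cells were trypsinized and embedded in 0.75% low-melting agarose, then lysed at pH 10, 4 °C, ≥1 h. DNA was unwound 20 min at pH >13 and electrophoresed 20 min at 25 V, 300 mA (0.86 V/cm), then stained with ethidium bromide. 100 cells (2 slides) were scored in classes 0–4 for a damage index. Mean ± SEM, three independent experiments in triplicate.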

L929 [2] = test: Induction of oxidative stress in mouse L929 cells assessed as total GSSG levels at 5 uM treated 24 hrs post NAC addition measured after 24 hrs by spectrophotometric analysis (reference value: 1.05 +/- 0.33 microg/mg); format: cell-based; conditions: l929, 24 h
PC-3 [3] = test: Induction of oxidative stress in human PC3 cells assessed as GSH to GSSG ratio at 5 uM treated 24 hrs post NAC addition measured after 24 hrs by spectrophotometric analysis (reference value: 2.69 +/- 0.21 microg/mg); format: functional
Summary of the method: (§2)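 Cells were pretreated 24 h with 5 mM NAC, then exposed 24 h to test compound at 5 µM. Controls received 0.1% DMSO. Extracts were prepared by sonication and HClO4 precipitation, then neutralized with KOH. Total glutathione was read by DTNB/glutathione reductase/NADPH rate at 412 nm. GSSG was measured after 4-vinylpyridine (0.1%, 1 h, RT) and GSH derived by difference. Values are normalized to protein, triplicates, three independent runs.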

[4] = Selective index, ratio of IC50 for mouse L929 cells to IC50 for human HCT116 cells
Summary of the method: (§3)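 Selectivity index is the ratio of the IC50 in a non-cancer murine line (V79 or L929) to the IC50 in the cancer line. […] MTT was 0.5 mg/mL for 3 h, formazan dissolved in DMSO and read at 595 nm as % of control. IC50s were derived by nonlinear regression; triplicate, at least three repeats.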

L929 [5] = test: Induction of oxidative stress in mouse L929 cells assessed as GSH to GSSG ratio at 5 uM treated 24 hrs post NAC addition measured after 24 hrs by spectrophotometric analysis (reference value: 3.55 +/- 0.51 microg/mg); format: cell-based; conditions: l929, 24 h; summary of the method: as §2
[6] = Selective index, ratio of IC50 for mouse L929 cells to IC50 for human SW620 cells; summary of the method: as §3
HCT-116 [7] = test: Induction of lipid peroxidation in human HCT116 cells assessed as increase in MDA levels at 2.5 to 10 uM after 24 hrs in absence of NAC by TBARS assay; format: functional, cell-based
Summary of the method: (§4)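 TBARS: cells were exposed 24 h, with or without 24 h prior 5 mM NAC, and lysed in Tris-HCl. Lysate was heated with TCA/0.25 M HCl and 6.7 mg/mL TBA for 15 min at 100 °C, centrifuged, and read at 532 nm. Hydrolyzed tetramethoxypropane served as standard, with values normalized to protein. H2O2 (10 µM) was the positive control. Three independent experiments in triplicate; ANOVA/Tukey.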

[8] = Selective index, ratio of IC50 for chinese hamster V79 cells to IC50 for human HCT116 cells; summary of the method: as §3
[9] = Drug uptake in mitochondria of human PC3 cells at 5 uM after 10 mins by MitoTracker Red dye-based confocal microscopic analysis; format: ADME, cell-based; conditions: pc-3, 10 min
Summary of the method: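 PC3 cells were grown in DMEM with 10% FBS, antibiotics and 2 mM L-glutamine at 37 °C, 5% CO2. Cells were incubated with compound (5 µM) plus LysoTracker Red or MitoTracker Red for 10 min at 37 °C. Live cells were imaged in phenol red-free DMEM by confocal microscopy with a 40X oil objective, exciting at 488 nm (compound) and 543 nm (tracker dyes).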

L929 [10] = test: Induction of lipid peroxidation in mouse L929 cells assessed as increase in MDA levels at 2.5 to 10 uM after 24 hrs in absence of NAC by TBARS assay; format: cell-based; conditions: l929, 24 h; summary of the method: as §4
HCT-116 [11] = test: Induction of oxidative stress in human HCT116 cells assessed as GSH to GSSG ratio at 5 uM after 24 hrs by spectrophotometric analysis (reference value: 3.09 +/- 0.33 microg/mg); format: functional
SF-295 [12] = test: Geno-toxicity in human SF295 cells assessed as induction of DNA damage at 2.5 to 10 uM treated 24 hrs post NAC addition measured after 24 hrs by alkaline comet assay; format: functional, cell-based; summary of the method: as §1
PC-3 [13] = test: Induction of oxidative stress in human PC3 cells assessed as total GSSG levels at 5 uM treated 24 hrs post NAC addition measured after 24 hrs by spectrophotometric analysis (reference value: 1.11 +/- 0.12 microg/mg); format: functional; summary of the method: as §2
L929 [14] = test: Induction of oxidative stress in mouse L929 cells assessed as total GSH levels at 5 uM treated 24 hrs post NAC addition measured after 24 hrs by spectrophotometric analysis (reference value: 3.76 +/- 0.51 microg/mg); format: cell-based; conditions: l929, 24 h
PC-3 [15] = test: Induction of oxidative stress in human PC3 cells assessed as GSH to GSSG ratio at 5 uM after 24 hrs by spectrophotometric analysis (reference value: 2.69 +/- 0.21 microg/mg); format: functional
SF-295 [16] = test: Antiproliferative activity against human SF295 cells after 72 hrs by MTT assay; format: functional, cell-based; conditions: SF-295, 72 h
Summary of the method: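 MTT reduction: cancer lines plated at 0.7×10^5 to 0.3×10^6 cells/well, V79 and L929 fibroblasts at 0.5×10^5 cells/well. Compounds in DMSO (0.1%) were given for 24 h at 0.04–40.92 µM or 72 h at 0.04–8.19 µM. Fresh medium with 0.5 mg/mL MTT was added for 3 h, then formazan was dissolved in DMSO and read at 595 nm as % of control. IC50 came from nonlinear regression with 95% CI. Doxorubicin (0.001–1.06 µM) was the positive control. Triplicate, ≥3 repeats.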

L929 [17] = test: Geno-toxicity in mouse L929 cells assessed as induction of DNA damage at 2.5 to 10 uM after 24 hrs in absence of NAC by alkaline comet assay; format: cell-based; conditions: l929, 24 h; summary of the method: as §1
SF-295 [18] = test: Induction of oxidative stress in human SF295 cells assessed as total GSSG levels at 5 uM after 24 hrs by spectrophotometric analysis (reference value: 1.31 +/- 0.55 microg/mg); format: functional
HCT-116 [19] = test: Geno-toxicity in human HCT116 cells assessed as induction of DNA damage at 2.5 to 10 uM after 24 hrs in absence of NAC by alkaline comet assay; format: functional, cell-based; summary of the method: as §1
SF-295 [20] = test: Induction of oxidative stress in human SF295 cells assessed as total GSH levels at 5 uM treated 24 hrs post NAC addition measured after 24 hrs by spectrophotometric analysis (reference value: 3.16 +/- 0.21 microg/mg); format: functional; summary of the method: as §2
PC-3 [21] = test: Induction of oxidative stress in human PC3 cells assessed as total GSSG levels at 5 uM after 24 hrs by spectrophotometric analysis (reference value: 1.11 +/- 0.12 microg/mg); format: functional
SF-295 [22] = test: Induction of oxidative stress in human SF295 cells assessed as total GSH levels at 5 uM after 24 hrs by spectrophotometric analysis (reference value: 3.16 +/- 0.21 microg/mg); format: functional

Activity (L929 [2]): 1.24 µg/mg
Activity (L929 [5]): 3.08 µg/mg
Drug uptake [9]: Metabolite_Notdetected
Activity (L929 [14]): 3.89 µg/mg
SMILES: CC1(C)OC2=C(C(=O)C(=O)c3ccccc32)C1n1cc(CNC2=[N+]3C(=C(c4ccccc4)c4ccc(Cl)n4[B-]3(F)F)C=C2)nn1 (configuration not stated)
Activity (PC-3 [1]): Active
Activity (PC-3 [3]): 2.88 µg/mg
Ratio IC50 [4]: 3
Ratio IC50 [6]: 1.4
Activity (HCT-116 [7]): Active
Ratio IC50 [8]: 2
Activity (L929 [10]): Toxic
Activity (HCT-116 [11]): 0.56 µg/mg
Activity (SF-295 [12]): Active
Activity (PC-3 [13]): 1.07 µg/mg
Activity (PC-3 [15]): 0.37 µg/mg
IC50 (SF-295 [16]): 280 nM
Activity (L929 [17]): Toxic
Activity (SF-295 [18]): 2.09 µg/mg
Activity (HCT-116 [19]): Active
Activity (SF-295 [20]): 3.47 µg/mg
Activity (PC-3 [21]): 2.16 µg/mg
Activity (SF-295 [22]): 1.31 µg/mg
